Data as given in ChEMBL document CHEMBL4002548 (Eur J Med Chem, 2017).
Each block holds one compound with its values, some of them ahead of it.

What was measured:
[1] = biological target: T1, Fibroblast growth factor receptor 1 (Homo sapiens, UniProt P11362); test: Inhibition of recombinant FGFR1 (unknown origin) using poly (Glu, Tyr) 4:1 after 60 mins by ELISA method
Target sequence in this assay (P11362 whole entry): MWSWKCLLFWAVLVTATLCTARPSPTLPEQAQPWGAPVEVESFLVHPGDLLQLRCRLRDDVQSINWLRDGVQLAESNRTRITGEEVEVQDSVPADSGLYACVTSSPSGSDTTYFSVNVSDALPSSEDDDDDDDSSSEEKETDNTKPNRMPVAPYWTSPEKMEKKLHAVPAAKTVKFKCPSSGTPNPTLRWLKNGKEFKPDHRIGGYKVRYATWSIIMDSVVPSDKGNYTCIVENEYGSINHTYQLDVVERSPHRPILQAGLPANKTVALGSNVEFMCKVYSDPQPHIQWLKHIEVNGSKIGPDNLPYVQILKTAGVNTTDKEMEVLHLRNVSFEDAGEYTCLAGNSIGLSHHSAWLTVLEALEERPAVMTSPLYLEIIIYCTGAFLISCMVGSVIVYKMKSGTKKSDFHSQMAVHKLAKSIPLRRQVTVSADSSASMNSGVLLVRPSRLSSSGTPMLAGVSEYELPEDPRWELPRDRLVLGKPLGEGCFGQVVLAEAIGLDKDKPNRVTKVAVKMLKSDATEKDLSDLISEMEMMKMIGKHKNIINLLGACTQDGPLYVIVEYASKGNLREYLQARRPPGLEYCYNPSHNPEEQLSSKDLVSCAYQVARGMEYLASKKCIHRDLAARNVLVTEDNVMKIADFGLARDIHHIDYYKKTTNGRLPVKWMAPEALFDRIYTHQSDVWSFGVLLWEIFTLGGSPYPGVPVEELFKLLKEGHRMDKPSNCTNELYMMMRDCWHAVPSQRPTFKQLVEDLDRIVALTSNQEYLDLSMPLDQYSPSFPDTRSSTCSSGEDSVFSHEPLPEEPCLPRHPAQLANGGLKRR

KG-1 = test: Antiproliferative activity against FGFR1-translocated human KG1 cells after 72 hrs by CCK8/SRB assay; format: functional, cell-based; conditions: KG-1, 72 h
How it was run: (§1)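 Cells seeded, then exposed next day to a range of compound concentrations for 72 h. Proliferation read by sulforhodamine B or CCK-8. IC50 obtained by four-parameter concentration–response curve fitting from two separate experiments. BaF3 lines stably express constitutively active TEL-FGFR4, TEL-KDR, CCDC6-RET or CCDC6-RET-V804M.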

[2] = biological target: Vascular endothelial growth factor receptor 2 (Homo sapiens, UniProt P35968); test: Inhibition of recombinant KDR (unknown origin) using poly (Glu, Tyr) 4:1 after 60 mins by ELISA method
NCI-H1581 [3] = test: Antitumor activity against FGFR1-amplified human NCI-H1581 cells xenografted in nude mouse assessed as tumor growth inhibition at 20 mg/kg, po qd administered for 10 days and measured on day 10 post last dose relative to vehicle-treated control; format: functional; conditions: 240 h, read-out: TGI
How it was run: (§2)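 Male nude mice, 4-6 weeks old, kept under SPF conditions. Tumours grown s.c. from 5×10^6 cells, then passaged as 1 mm³ fragments by trocar. Randomised at 120–150 mm³ (n=6 treated, 12 vehicle). Compound given orally once daily, 10 days for NCI-H1581 and 18 days for SNU16. Calipers twice weekly; V = L×W²/2. TGI taken on final day from volume change versus vehicle.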

[4] = Inhibition of recombinant RET […] mutant (unknown origin) using poly (Glu,Tyr) 4:1 as substrate after 60 mins by ELISA; set-up: species or system Homo sapiens
How it was run: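 Poly(Glu,Tyr) 4:1 pre-coated at 20 µg/mL as substrate. Reaction with 10 µmol/L ATP in HEPES pH 7.4 buffer containing MgCl2, MnCl2, Na3VO4 and DTT; compound in 1% DMSO, with 1% DMSO as negative control; started by adding kinase. Run 60 min at 37 °C. Phosphotyrosine detected with PY99 and HRP anti-mouse IgG, o-phenylenediamine colour read at 490 nm. IC50 from inhibition curves, two separate experiments.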

SNU-16 [5] = test: Antiproliferative activity against FGFR2-amplified human SNU16 cells after 72 hrs by CCK8/SRB assay; format: functional, cell-based; conditions: SNU-16, 72 h; how it was run: as §1
NCI-H1581 [6] = test: Antiproliferative activity against FGFR1-amplified human NCI-H1581 cells after 72 hrs by CCK8/SRB assay; conditions: NCI-H1581, 72 h
BaF3 [7] = test: Antiproliferative activity against mouse BAF3 cells expressing CCDC6-RET […] mutant after 72 hrs by CCK8/SRB assay; format: functional, cell-based; conditions: BaF3, 72 h; how it was run: as §1
RT-112 = test: Antiproliferative activity against FGFR3-amplified human RT112 cells after 72 hrs by CCK8/SRB assay; format: functional, cell-based; conditions: RT-112, 72 h; how it was run: as §1
SNU-16 [8] = test: Antitumor activity against FGFR2-amplified human SNU16 cells xenografted in nude mouse assessed as tumor growth inhibition at 30 mg/kg, po qd administered for 18 days and measured on day 18 post last dose relative to vehicle-treated control; format: functional; conditions: SNU-16, po, 432 h, read-out: TGI; how it was run: as §2
BaF3 [9] = test: Antiproliferative activity against mouse BAF3 cells expressing CCDC6-RET fusion protein after 72 hrs by CCK8/SRB assay; format: functional, cell-based; conditions: BaF3, 72 h; how it was run: as §1
[10] = biological target: Fibroblast growth factor receptor 2 (Homo sapiens, UniProt P21802); test: Inhibition of recombinant FGFR2 (unknown origin) using poly (Glu,Tyr) 4:1 as substrate after 60 mins by ELISA
[11] = biological target: Fibroblast growth factor receptor 3 (Homo sapiens, UniProt P22607); test: Inhibition of recombinant FGFR3 (unknown origin) using poly (Glu,Tyr) 4:1 as substrate after 60 mins by ELISA
[12] = biological target: Proto-oncogene tyrosine-protein kinase Src (Homo sapiens, UniProt P12931); test: Inhibition of recombinant c-Src (unknown origin) using poly (Glu,Tyr) 4:1 as substrate after 60 mins by ELISA
[13] = biological target: Proto-oncogene tyrosine-protein kinase receptor Ret (Homo sapiens, UniProt P07949); test: Inhibition of recombinant RET (unknown origin) using poly (Glu,Tyr) 4:1 as substrate after 60 mins by ELISA
[14] = biological target: Tyrosine-protein kinase ABL1 (Homo sapiens, UniProt P00519); test: Inhibition of recombinant ABL (unknown origin) using poly (Glu,Tyr) 4:1 as substrate after 60 mins by ELISA
[15] = biological target: T1, Fibroblast growth factor receptor 1; test: Inhibition of FGFR1 phosphorylation in FGFR1 translocated human KG1 cells after 2 hrs by Western blot method
How it was run: (§3)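 KG1 cells treated with a range of compound concentrations for 2 h at 37 °C, then lysed in 1× SDS sample buffer. Lysates resolved by SDS–PAGE and blotted. Probes: phospho-FGFR1, FGFR, phospho-PLCγ, PLCγ, phospho-ERK1/2, ERK1/2, with GAPDH as loading control. Detection by HRP secondary and enhanced chemiluminescence.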
Target sequence in this assay (P11362 22-822 limits assumed): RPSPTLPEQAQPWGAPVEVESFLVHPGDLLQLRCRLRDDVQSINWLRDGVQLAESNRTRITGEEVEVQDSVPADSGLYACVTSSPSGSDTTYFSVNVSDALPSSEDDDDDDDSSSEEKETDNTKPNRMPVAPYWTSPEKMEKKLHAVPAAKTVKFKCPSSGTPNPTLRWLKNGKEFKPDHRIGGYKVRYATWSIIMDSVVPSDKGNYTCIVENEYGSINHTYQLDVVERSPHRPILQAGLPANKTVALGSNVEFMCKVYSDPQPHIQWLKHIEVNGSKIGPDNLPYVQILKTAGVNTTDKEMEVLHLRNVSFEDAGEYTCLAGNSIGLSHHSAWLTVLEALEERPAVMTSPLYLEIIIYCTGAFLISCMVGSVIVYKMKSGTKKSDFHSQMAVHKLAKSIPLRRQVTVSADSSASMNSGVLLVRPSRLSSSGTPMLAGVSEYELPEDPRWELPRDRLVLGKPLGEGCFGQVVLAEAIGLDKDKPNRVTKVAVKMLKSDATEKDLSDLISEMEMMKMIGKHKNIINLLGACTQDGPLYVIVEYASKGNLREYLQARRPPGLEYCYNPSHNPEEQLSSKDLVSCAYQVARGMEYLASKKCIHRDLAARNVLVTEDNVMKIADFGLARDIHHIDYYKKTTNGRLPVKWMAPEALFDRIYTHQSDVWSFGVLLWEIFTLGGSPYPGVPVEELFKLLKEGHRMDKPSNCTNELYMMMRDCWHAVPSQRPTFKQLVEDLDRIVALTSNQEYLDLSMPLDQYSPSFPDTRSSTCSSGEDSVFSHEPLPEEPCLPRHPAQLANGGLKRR

[16] = biological target: Epidermal growth factor receptor (Homo sapiens, UniProt P00533); test: Inhibition of recombinant EGFR (unknown origin) using poly (Glu,Tyr) 4:1 as substrate after 60 mins by ELISA
SNU-16 [17] = test: Antitumor activity against FGFR2-amplified human SNU16 cells xenografted in nude mouse assessed as tumor growth inhibition at 20 mg/kg, po qd administered for 18 days and measured on day 18 post last dose relative to vehicle-treated control; format: functional; conditions: SNU-16, po, 432 h, read-out: TGI; how it was run: as §2
[18] = AUC (0 to 24 hrs) in mouse at 10 mg/kg, po; format: ADME, organism-based; set-up: time < 24 hr, dose 10 mg/kg, route oral; conditions: in vivo
[19] = biological target: T1, Fibroblast growth factor receptor 1; test: Inhibition of FGFR1 in FGFR1 translocated human KG1 cells assessed as suppression of phosphorylated ERK after 2 hrs by Western blot analysis; how it was run: as §3
Target sequence in this assay (P11362 22-822 limits assumed): as above

[20] = biological target: Fibroblast growth factor receptor 4 (Homo sapiens, UniProt P22455); test: Inhibition of recombinant FGFR4 (unknown origin) using poly (Glu,Tyr) 4:1 as substrate after 60 mins by ELISA
[21] = biological target: Platelet-derived growth factor receptor alpha (Homo sapiens, UniProt P16234); test: Inhibition of recombinant PDGFRalpha (unknown origin) using poly (Glu,Tyr) 4:1 as substrate after 60 mins by ELISA
[22] = biological target: T1, Fibroblast growth factor receptor 1; test: Inhibition of FGFR1 in FGFR1 translocated human KG1 cells assessed as suppression of PLCgamma phosphorylation after 2 hrs by Western blot analysis; how it was run: as §3
Target sequence in this assay (P11362 22-822 limits assumed): as above

[23] = biological target: Platelet-derived growth factor receptor beta (Homo sapiens, UniProt P09619); test: Inhibition of recombinant PDGFRbeta (unknown origin) using poly (Glu,Tyr) 4:1 as substrate after 60 mins by ELISA
BaF3 [24] = test: Antiproliferative activity against mouse BAF3 cells expressing TEL-KDR fusion protein after 72 hrs by CCK8/SRB assay; format: functional, cell-based; conditions: BaF3, 72 h; how it was run: as §1
[25] = biological target: Vascular endothelial growth factor receptor 1 (Homo sapiens, UniProt P17948); test: Inhibition of recombinant VEGFR1 (unknown origin) using poly (Glu,Tyr) 4:1 as substrate after 60 mins by ELISA
BaF3 [26] = test: Antiproliferative activity against mouse BAF3 cells expressing TEL-FGFR4 fusion protein after 72 hrs by CCK8/SRB assay; format: functional, cell-based; conditions: BaF3, 72 h; how it was run: as §1
NCI-H1581 [27] = test: Antitumor activity against FGFR1-amplified human NCI-H1581 cells xenografted in nude mouse assessed as tumor growth inhibition at 5 mg/kg, po qd administered for 10 days and measured on day 10 post last dose relative to vehicle-treated control; format: functional; conditions: 240 h, read-out: TGI; how it was run: as §2

Sequence of Vascular endothelial growth factor receptor 2 (P35968 whole entry): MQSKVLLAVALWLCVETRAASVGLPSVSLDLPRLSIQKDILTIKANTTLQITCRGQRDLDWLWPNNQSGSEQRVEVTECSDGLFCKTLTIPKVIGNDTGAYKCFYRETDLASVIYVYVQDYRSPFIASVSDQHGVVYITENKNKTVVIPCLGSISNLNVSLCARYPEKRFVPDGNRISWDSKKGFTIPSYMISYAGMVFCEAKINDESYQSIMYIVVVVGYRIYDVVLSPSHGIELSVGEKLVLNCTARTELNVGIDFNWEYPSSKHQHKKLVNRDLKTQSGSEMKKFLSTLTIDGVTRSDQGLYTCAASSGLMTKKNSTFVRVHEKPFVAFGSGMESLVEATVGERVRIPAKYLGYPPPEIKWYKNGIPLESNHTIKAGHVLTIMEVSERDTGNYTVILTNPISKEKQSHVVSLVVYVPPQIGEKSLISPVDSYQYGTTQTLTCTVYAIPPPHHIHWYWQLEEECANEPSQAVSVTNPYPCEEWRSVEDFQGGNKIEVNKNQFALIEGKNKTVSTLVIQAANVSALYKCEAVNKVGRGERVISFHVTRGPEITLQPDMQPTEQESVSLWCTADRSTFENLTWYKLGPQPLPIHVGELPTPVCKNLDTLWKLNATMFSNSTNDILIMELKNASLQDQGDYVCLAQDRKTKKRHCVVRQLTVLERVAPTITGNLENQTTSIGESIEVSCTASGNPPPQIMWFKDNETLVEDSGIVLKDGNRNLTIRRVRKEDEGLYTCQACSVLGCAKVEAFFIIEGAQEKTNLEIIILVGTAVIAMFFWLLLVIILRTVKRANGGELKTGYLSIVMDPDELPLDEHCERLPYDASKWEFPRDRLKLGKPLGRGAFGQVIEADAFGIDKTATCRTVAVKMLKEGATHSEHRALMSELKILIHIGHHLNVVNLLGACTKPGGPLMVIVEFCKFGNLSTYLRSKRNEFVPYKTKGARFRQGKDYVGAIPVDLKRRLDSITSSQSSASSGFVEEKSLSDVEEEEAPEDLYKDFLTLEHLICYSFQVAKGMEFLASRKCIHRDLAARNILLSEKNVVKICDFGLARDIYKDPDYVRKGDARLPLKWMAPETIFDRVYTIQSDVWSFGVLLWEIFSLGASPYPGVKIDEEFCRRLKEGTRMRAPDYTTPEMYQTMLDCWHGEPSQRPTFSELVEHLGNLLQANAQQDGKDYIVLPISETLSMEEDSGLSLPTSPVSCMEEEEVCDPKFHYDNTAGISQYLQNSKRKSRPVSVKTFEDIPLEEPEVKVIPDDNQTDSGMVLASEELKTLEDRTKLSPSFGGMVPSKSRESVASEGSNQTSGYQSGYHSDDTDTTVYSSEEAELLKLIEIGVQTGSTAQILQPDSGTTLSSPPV
Sequence of Tyrosine-protein kinase ABL1 (P00519 whole entry): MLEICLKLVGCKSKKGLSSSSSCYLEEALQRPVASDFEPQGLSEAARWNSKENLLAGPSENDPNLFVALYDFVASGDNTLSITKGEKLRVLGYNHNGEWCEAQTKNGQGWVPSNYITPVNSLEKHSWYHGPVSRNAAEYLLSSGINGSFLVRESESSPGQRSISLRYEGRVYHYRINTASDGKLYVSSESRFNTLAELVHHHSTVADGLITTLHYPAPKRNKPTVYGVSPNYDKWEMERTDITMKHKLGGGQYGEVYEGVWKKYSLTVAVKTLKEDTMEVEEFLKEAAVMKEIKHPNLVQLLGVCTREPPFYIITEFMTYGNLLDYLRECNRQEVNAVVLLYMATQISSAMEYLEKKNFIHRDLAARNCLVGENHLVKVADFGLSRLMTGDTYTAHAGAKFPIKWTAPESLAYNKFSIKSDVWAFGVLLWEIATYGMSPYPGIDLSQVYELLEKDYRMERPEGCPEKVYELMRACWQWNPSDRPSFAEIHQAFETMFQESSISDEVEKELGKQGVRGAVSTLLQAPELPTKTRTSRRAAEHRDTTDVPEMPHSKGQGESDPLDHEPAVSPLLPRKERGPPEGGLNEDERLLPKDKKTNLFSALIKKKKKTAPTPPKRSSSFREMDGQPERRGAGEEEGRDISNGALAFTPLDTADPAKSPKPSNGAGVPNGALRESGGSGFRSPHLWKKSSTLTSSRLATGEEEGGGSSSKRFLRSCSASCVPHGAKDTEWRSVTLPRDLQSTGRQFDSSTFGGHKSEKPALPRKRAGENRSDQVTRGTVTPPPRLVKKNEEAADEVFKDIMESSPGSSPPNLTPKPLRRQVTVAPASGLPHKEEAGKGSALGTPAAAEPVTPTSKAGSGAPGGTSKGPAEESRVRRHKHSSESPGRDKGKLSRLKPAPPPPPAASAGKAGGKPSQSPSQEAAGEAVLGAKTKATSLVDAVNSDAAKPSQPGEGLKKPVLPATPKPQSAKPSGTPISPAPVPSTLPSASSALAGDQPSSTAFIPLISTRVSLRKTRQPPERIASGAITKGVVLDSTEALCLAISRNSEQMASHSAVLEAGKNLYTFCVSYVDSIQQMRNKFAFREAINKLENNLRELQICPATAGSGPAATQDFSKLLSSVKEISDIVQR
Sequence of Fibroblast growth factor receptor 3 (P22607 whole entry): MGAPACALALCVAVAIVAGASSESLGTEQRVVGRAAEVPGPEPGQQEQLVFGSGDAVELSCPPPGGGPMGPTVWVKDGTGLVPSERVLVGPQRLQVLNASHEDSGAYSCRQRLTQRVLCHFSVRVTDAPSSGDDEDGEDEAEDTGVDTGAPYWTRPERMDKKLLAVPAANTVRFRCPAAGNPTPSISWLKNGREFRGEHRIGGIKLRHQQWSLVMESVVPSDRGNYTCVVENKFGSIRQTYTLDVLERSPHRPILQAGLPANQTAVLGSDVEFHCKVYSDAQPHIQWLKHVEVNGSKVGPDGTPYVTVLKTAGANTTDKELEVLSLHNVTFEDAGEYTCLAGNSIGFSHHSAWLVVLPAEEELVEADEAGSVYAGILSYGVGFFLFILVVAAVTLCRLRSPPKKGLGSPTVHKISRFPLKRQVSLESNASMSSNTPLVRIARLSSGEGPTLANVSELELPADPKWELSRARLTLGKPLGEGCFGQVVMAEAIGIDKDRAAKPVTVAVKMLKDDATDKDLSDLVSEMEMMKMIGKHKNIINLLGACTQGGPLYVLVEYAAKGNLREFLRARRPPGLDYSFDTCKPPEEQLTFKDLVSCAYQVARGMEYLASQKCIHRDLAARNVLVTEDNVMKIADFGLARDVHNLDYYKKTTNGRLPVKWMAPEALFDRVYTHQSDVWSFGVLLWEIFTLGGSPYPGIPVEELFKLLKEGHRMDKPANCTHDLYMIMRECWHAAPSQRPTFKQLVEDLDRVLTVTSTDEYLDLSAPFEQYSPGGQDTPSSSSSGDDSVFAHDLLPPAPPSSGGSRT

IC50 [1]: > 100 nM
Compound: CN1CCN(Cc2ccc(NC(=O)c3cccc(C#Cc4cncc5ccccc45)n3)cc2C(F)(F)F)CC1

IC50 [2]: 108 nM
Compound: Cc1ccc(C(=O)Nc2ccc(CN3CCN(C)CC3)c(C(F)(F)F)c2)cc1C#Cc1cncc(N2CCCC2)c1
IC50 (KG-1): 119 nM

IC50 [1]: 12.8 nM | IC50 [2]: 110 nM
Compound: COc1cncc(C#Cc2cc(C(=O)Nc3ccc(CN4CCN(C)CC4)c(C(F)(F)F)c3)ccc2C)c1
IC50 (KG-1): 125 nM

IC50 [2]: 2.6 nM
Compound: CN1CCN(Cc2ccc(NC(=O)c3cncc(C#Cc4cncc5ccccc45)c3)cc2C(F)(F)F)CC1
IC50 (KG-1): > 500 nM

Compound: COc1cc(CCc2cc(NC(=O)c3ccc(N4C[C@@H](C)N[C@@H](C)C4)cc3)n[nH]2)cc(OC)c1 [FEXAGRATINIB]
inhibition in vivo at 20 mg/kg (NCI-H1581 [3]): 79.5%

IC50 [2]: 6.5 nM
Compound: CN1CCN(Cc2ccc(NC(=O)c3ccnc(C#Cc4cncc5ccccc45)c3)cc2C(F)(F)F)CC1
IC50 (KG-1): 427 nM

IC50 [4]: 1.9 nM | IC50 (SNU-16 [5]): 33.6 nM | IC50 (NCI-H1581 [6]): 194 nM | IC50 (BaF3 [7]): 71.5 nM
Compound: Cc1ccc(C(=O)Nc2ccc(CN3CCN(C)CC3)c(C(F)(F)F)c2)cc1C#Cc1cnc2cccnn12 [PONATINIB]
IC50 (KG-1): 17.2 nM | IC50 (RT-112): 736 nM | inhibition in vivo at 30 mg/kg (SNU-16 [8]): 75.3%

IC50 [2]: 89.9 nM
Compound: Cc1ccc(C(=O)Nc2ccc(CN3CCN(C)CC3)c(C(F)(F)F)c2)cc1C#Cc1cncc(N2CCOCC2)c1
IC50 (KG-1): 24.3 nM

IC50 [2]: 105 nM
Compound: CCN(CC)c1cncc(C#Cc2cc(C(=O)Nc3ccc(CN4CCN(C)CC4)c(C(F)(F)F)c3)ccc2C)c1
IC50 (KG-1): 58.3 nM

IC50 [1]: 1.2 nM | IC50 [2]: 79.1 nM
Compound: Cc1ccc(C(=O)Nc2ccc(CN3CCN(C)CC3)c(C(F)(F)F)c2)cc1C#Cc1cncc2ccccc12
IC50 (KG-1): 175 nM

Compound: CN1CCN(Cc2ccc(NC(=O)c3ccnc(C#Cc4cncc5ccccc45)n3)cc2C(F)(F)F)CC1
IC50 (KG-1): > 500 nM

IC50 [2]: 91.4 nM
Compound: CN1CCN(Cc2ccc(NC(=O)c3ccc(Cl)c(C#Cc4cncc5ccccc45)c3)cc2C(F)(F)F)CC1
IC50 (KG-1): 88.2 nM

IC50 [2]: 63.5 nM
Compound: Cc1ccc(C(=O)Nc2ccc(CN3CCN(C)CC3)c(C(F)(F)F)c2)cc1C#Cc1cncc2c1ccn2C
IC50 (KG-1): 10 nM

Compound: CN1CCN(Cc2ccc(NC(=O)c3cc(C#Cc4cncc5ccccc45)ccn3)cc2C(F)(F)F)CC1
IC50 (KG-1): > 500 nM

Compound: COc1ccc(C(=O)Nc2ccc(CN3CCN(C)CC3)c(C(F)(F)F)c2)cc1C#Cc1cncc2ccccc12
IC50 (KG-1): > 500 nM

IC50 [1]: > 100 nM
Compound: CC(C)c1ccc(C(=O)Nc2ccc(CN3CCN(C)CC3)c(C(F)(F)F)c2)cc1C#Cc1cncc2ccccc12

IC50 [2]: 2.5 nM
Compound: CN1CCN(Cc2ccc(NC(=O)c3cccc(C#Cc4cncc5ccccc45)c3)cc2C(F)(F)F)CC1
IC50 (KG-1): 67.6 nM

IC50 [1]: > 100 nM
Compound: CN1CCN(Cc2ccc(NC(=O)c3ccc(C(F)(F)F)c(C#Cc4cncc5ccccc45)c3)cc2C(F)(F)F)CC1
IC50 (KG-1): > 500 nM

IC50 [2]: 5.5 nM
Compound: CN1CCN(Cc2ccc(NC(=O)c3ccc(F)c(C#Cc4cncc5ccccc45)c3)cc2C(F)(F)F)CC1
IC50 (KG-1): 27.8 nM

IC50 (BaF3 [9]): 37.2 nM | IC50 [1]: 0.5 nM | IC50 [10]: 0.3 nM | IC50 [11]: 1 nM | IC50 [12]: 10.8 nM | IC50 [13]: 1.3 nM | IC50 [14]: 23.2 nM | inhibition [15]: Dose-dependent effect | IC50 [4]: 7.5 nM | IC50 [16]: > 100 nM | AUC(0-t) at 24 h [18]: 11400 ng·h/mL | IC50 (SNU-16 [5]): 26.4 nM | IC50 (NCI-H1581 [6]): 57 nM | inhibition [19]: Dose-dependent effect | IC50 [20]: 5.5 nM | IC50 [2]: 48.7 nM | IC50 (BaF3 [7]): 33.4 nM | IC50 [21]: 5.6 nM | inhibition [22]: Dose-dependent effect | IC50 [23]: 5.5 nM | IC50 (BaF3 [24]): 489 nM | IC50 [25]: 62.7 nM | IC50 (BaF3 [26]): 131 nM
Compound: CN1CCN(Cc2ccc(NC(=O)c3ccc(Cl)c(C#Cc4cncc(N5CCOCC5)c4)c3)cc2C(F)(F)F)CC1
inhibition in vivo at 20 mg/kg (SNU-16 [17]): 93.9% | IC50 (KG-1): 7.5 nM | inhibition in vivo at 20 mg/kg (NCI-H1581 [3]): 73.4% | IC50 (RT-112): 514 nM | inhibition in vivo at 5 mg/kg (NCI-H1581 [27]): 8.3%

IC50 [1]: 5.7 nM | IC50 [2]: 21.8 nM
Compound: Cc1ccc(C(=O)Nc2ccc(CN3CCN(C)CC3)c(C(F)(F)F)c2)cc1C#Cc1cncc(N2CCN(C)CC2)c1
IC50 (KG-1): 21.7 nM

IC50 [2]: 59.9 nM
Compound: Cc1ccc(C(=O)Nc2ccc(CN3CCN(C)CC3)c(C(F)(F)F)c2)cc1C#Cc1cncc(NC(C)C)c1
IC50 (KG-1): 84.5 nM

IC50 [2]: > 100 nM
Compound: Cc1ccc(C(=O)Nc2ccc(CN3CCN(C)CC3)c(C(F)(F)F)c2)cc1C#Cc1cncc2[nH]ccc12
IC50 (KG-1): 490 nM
